{"source": "ChEMBL document CHEMBL5678808", "about": "“Human target validation of phosphoinositide 3-kinase (PI3K)β: effects on platelets and insulin sensitivity, using AZD6482 a novel PI3Kβ inhibitor” (J Thromb Haemost, 2012)", "key": {"Focal adhesion kinase 1": {"molecular_target": "Focal adhesion kinase 1 (Homo sapiens, UniProt Q05397)", "experiment": "Inhibition of human FAK"}, "[1]": {"molecular_target": "Mitogen-activated protein kinase 9 (Homo sapiens) (UniProt P45984)", "experiment": "Inhibition of human MAPK9 at 10 uM relative to control"}, "[2]": {"molecular_target": "Serine/threonine-protein kinase PLK1 (Homo sapiens, UniProt P53350)", "sequence (P53350 whole entry)": "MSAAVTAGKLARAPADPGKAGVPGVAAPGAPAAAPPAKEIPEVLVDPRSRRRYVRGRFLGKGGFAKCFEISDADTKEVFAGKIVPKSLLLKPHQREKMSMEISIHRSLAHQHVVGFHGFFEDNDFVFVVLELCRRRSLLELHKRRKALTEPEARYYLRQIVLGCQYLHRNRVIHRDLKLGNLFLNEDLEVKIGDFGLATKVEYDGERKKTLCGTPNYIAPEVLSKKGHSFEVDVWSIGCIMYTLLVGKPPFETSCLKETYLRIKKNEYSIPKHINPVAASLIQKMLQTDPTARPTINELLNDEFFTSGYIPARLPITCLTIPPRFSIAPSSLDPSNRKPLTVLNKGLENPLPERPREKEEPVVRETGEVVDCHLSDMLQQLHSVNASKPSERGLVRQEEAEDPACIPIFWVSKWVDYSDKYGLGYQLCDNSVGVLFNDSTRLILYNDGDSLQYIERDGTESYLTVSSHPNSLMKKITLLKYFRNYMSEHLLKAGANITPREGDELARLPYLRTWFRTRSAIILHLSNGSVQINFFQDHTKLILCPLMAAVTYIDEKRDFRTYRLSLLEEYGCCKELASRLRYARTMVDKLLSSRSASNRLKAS", "experiment": "Inhibition of human PLK"}, "[3]": {"molecular_target": "Calcium/calmodulin-dependent protein kinase type 1 (Homo sapiens) (UniProt Q14012)", "experiment": "Inhibition of human CAMK at 10 uM relative to control"}, "[4]": {"molecular_target": "Ribosomal protein S6 kinase alpha-5 (Homo sapiens) (UniProt O75582)", "experiment": "Inhibition of human MSK1 at 10 uM relative to control"}, "[5]": {"molecular_target": "Cyclin-dependent kinase 2/cyclin E1 (Homo sapiens, UniProt P24941)", "experiment": "Inhibition of human CDK2/Cyclin E", "assay_type": "protein-complex assay"}, "[6]": {"experiment": "Inhibition of PI3Kbeta in Beagle dog whole blood assessed as reduction in ADP-induced platelet aggregation preincubated for 5 mins followed by ADP addition and measured for 6 mins by impedance aggregometry", "assay_type": "tissue-based", "conditions": "Canis lupus familiaris", "outline": "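Ex vivo whole blood impedance aggregometry (Multiplate) with ADP as agonist, using blood drawn from anesthetized dogs in the Folts' model. Dogs were given i.v. bolus plus infusion doses over consecutive 30-min periods. Inhibition was related to measured plasma drug concentration to derive EC50. Mean ± SEM, n = 6.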"}, "[7]": {"molecular_target": "Mitogen-activated protein kinase 10 (Homo sapiens) (UniProt P53779)", "experiment": "Inhibition of human JNK3 at 10 uM relative to control"}, "[8]": {"experiment": "Inhibition of […] mouse thymoma viral oncogene homolog 1 (unknown origin) at 10 uM relative to control", "conditions": "Homo sapiens, condition thrombotic disease"}, "Rattus norvegicus [9]": {"tested_on": "Rattus norvegicus", "experiment": "Insulin sensitizing activity in Sprague-Dawley rat hyperinsulinemic-euglycemic glucose clamp model assessed as human insulin level during infusion of human insulin at 1000 ug/kg/min, iv for 2 mins followed by 50 ug/kg/min, iv for 28 mins measured during clamp 1 (reference value: 1.7 +/- 0.1 nM)", "assay_type": "functional", "conditions": "time 30 min, 0.5 h", "outline": "(§1)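 Anesthetized rats; hyperinsulinemic–euglycemic clamp with human insulin infused. A baseline clamp (Clamp1) was followed by a second clamp (Clamp2) with vehicle or drug i.v. The drug was given as a low dose (1000 μg kg−1 + 50 μg kg min−1) or a high dose (6000 μg kg−1 + 300 μg kg min−1). Steady-state glucose infusion rate for euglycemia was recorded, with plasma glucose, human insulin and total insulin; mean ± SEM, n = 4–5/group.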"}, "[10]": {"molecular_target": "Serine/threonine-protein kinase Sgk1 (Homo sapiens) (UniProt O00141)", "sequence (O00141 whole entry)": "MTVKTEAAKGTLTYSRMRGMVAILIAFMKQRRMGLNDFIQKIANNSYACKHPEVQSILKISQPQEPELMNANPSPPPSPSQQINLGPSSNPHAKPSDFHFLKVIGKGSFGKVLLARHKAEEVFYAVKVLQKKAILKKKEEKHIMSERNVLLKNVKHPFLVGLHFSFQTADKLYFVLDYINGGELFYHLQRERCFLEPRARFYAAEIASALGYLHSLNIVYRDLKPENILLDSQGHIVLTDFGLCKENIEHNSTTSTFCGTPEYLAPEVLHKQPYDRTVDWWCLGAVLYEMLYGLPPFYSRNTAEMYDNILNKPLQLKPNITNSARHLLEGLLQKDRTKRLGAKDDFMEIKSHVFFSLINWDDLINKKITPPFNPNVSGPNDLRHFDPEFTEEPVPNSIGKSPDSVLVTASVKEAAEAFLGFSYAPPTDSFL", "experiment": "Inhibition of human SGK at 10 uM relative to control"}, "[11]": {"molecular_target": "Serine/threonine-protein kinase PAK 1 (Homo sapiens, UniProt Q13153)", "sequence (Q13153 whole entry)": "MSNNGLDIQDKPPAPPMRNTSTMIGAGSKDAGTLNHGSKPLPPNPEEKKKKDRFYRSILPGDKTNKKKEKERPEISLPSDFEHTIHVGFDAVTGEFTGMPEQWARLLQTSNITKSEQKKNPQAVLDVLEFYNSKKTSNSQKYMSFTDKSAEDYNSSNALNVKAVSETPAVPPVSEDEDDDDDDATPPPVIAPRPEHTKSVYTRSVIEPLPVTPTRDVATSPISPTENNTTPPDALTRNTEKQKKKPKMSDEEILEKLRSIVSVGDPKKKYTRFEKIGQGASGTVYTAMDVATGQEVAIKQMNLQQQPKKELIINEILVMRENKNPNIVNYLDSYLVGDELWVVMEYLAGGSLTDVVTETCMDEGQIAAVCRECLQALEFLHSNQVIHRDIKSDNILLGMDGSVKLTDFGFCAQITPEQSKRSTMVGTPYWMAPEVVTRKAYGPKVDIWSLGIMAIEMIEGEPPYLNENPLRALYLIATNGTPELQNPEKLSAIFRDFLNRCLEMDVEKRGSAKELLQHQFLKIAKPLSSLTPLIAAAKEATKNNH", "experiment": "Inhibition of human PAK1"}, "Rattus norvegicus [12]": {"tested_on": "Rattus norvegicus", "experiment": "Insulin sensitizing activity in Sprague-Dawley rat hyperinsulinemic-euglycemic glucose clamp model assessed as total insulin level during infusion of human insulin at 1000 ug/kg/min, iv for 2 mins followed by 50 ug/kg/min, iv for 28 mins measured during clamp 2 (reference value: 2.2 +/- 0.1 nM)", "assay_type": "functional", "conditions": "time 30 min, 0.5 h", "outline": "as §1"}, "[13]": {"molecular_target": "Fibroblast growth factor receptor 1 (Homo sapiens, UniProt P11362)", "experiment": "Inhibition of human FGFR1"}, "[14]": {"molecular_target": "MAP kinase-activated protein kinase 3 (Homo sapiens) (UniProt Q16644)", "experiment": "Inhibition of human MAPKAP-K3 at 10 uM relative to control"}, "[15]": {"experiment": "Toxicity in Sprague-Dawley rat hyperinsulinemic-euglycemic glucose clamp model assessed as increase in blood pressure at 6000 ug/kg/min, iv for 2 mins followed by 300 ug/kg/min, iv for 28 mins", "assay_type": "organism-based", "conditions": "in vivo, 0.5 h, time 30 min", "outline": "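Anesthetized rats underwent two consecutive hyperinsulinemic–euglycemic clamps with human insulin infusion: a baseline Clamp1, then Clamp2 with vehicle or AZD6482 i.v. (n = 4–5/group). Blood pressure and heart rate were followed during control periods and after drug administration. Steady-state glucose infusion rate maintained euglycemia.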"}, "[16]": {"molecular_target": "Protein kinase C zeta type (Homo sapiens) (UniProt Q05513)", "experiment": "Inhibition of human PKCz at 10 uM relative to control"}, "[17]": {"experiment": "Inhibition of PI3Kbeta in Beagle dog whole blood assessed as reduction in ADP-induced thrombus formation at 1 uM relative to control", "conditions": "Canis lupus familiaris, condition thrombotic disease"}, "[18]": {"molecular_target": "Tyrosine-protein kinase JAK3 (Homo sapiens, UniProt P52333)", "experiment": "Inhibition of human JAK3"}, "[19]": {"experiment": "Toxicity in Sprague-Dawley rat assessed as change in blood pressure at 30000 ug/kg, iv for 2 mins followed by 1500 ug/kg/min, iv for 28 mins", "assay_type": "organism-based", "conditions": "in vivo, 30 mg/kg, 0.5 h, time 30 min"}, "[20]": {"molecular_target": "SRSF protein kinase 1 (Homo sapiens) (UniProt Q96SB4)", "experiment": "Inhibition of human SRPK1 at 10 uM relative to control"}, "[21]": {"molecular_target": "MAP kinase-interacting serine/threonine-protein kinase 2 (Homo sapiens) (UniProt Q9HBH9)", "sequence (Q9HBH9 whole entry, looked up)": "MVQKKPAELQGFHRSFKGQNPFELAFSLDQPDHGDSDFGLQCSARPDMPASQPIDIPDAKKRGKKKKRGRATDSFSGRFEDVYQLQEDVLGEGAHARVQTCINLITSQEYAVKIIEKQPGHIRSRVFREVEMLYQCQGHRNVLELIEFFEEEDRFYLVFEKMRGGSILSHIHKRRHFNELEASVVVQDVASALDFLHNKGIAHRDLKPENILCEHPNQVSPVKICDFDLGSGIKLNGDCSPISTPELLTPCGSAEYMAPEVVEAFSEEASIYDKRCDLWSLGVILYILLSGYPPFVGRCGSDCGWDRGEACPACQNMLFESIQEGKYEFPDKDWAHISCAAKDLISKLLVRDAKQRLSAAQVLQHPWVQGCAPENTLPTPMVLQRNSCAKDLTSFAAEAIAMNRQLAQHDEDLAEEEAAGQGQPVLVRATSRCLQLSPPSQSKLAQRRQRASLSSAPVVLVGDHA", "experiment": "Inhibition of human MNK2 at 10 uM relative to control"}, "Rattus norvegicus [22]": {"tested_on": "Rattus norvegicus", "experiment": "Insulin sensitizing activity in Sprague-Dawley rat hyperinsulinemic-euglycemic glucose clamp model assessed as human insulin level during infusion of human insulin at 6000 ug/kg/min, iv for 2 mins followed by 300 ug/kg/min, iv for 28 mins measured during clamp 2 (reference value: 1.8 +/- 0.1 nM)", "assay_type": "functional", "conditions": "time 30 min, 0.5 h", "outline": "as §1"}, "Rattus norvegicus [23]": {"tested_on": "Rattus norvegicus", "experiment": "Insulin sensitizing activity in Sprague-Dawley rat hyperinsulinemic-euglycemic glucose clamp model assessed as glucose level during infusion of human insulin at 1000 ug/kg/min, iv for 2 mins followed by 50 ug/kg/min, iv for 28 mins measured during clamp 1 by colorimetry (reference value: 8.4 +/- 0.8 mM)", "assay_type": "functional", "conditions": "time 30 min, 0.5 h", "outline": "as §1"}, "[24]": {"molecular_target": "Vascular endothelial growth factor receptor 2 (Homo sapiens, UniProt P35968)", "sequence (P35968 whole entry)": "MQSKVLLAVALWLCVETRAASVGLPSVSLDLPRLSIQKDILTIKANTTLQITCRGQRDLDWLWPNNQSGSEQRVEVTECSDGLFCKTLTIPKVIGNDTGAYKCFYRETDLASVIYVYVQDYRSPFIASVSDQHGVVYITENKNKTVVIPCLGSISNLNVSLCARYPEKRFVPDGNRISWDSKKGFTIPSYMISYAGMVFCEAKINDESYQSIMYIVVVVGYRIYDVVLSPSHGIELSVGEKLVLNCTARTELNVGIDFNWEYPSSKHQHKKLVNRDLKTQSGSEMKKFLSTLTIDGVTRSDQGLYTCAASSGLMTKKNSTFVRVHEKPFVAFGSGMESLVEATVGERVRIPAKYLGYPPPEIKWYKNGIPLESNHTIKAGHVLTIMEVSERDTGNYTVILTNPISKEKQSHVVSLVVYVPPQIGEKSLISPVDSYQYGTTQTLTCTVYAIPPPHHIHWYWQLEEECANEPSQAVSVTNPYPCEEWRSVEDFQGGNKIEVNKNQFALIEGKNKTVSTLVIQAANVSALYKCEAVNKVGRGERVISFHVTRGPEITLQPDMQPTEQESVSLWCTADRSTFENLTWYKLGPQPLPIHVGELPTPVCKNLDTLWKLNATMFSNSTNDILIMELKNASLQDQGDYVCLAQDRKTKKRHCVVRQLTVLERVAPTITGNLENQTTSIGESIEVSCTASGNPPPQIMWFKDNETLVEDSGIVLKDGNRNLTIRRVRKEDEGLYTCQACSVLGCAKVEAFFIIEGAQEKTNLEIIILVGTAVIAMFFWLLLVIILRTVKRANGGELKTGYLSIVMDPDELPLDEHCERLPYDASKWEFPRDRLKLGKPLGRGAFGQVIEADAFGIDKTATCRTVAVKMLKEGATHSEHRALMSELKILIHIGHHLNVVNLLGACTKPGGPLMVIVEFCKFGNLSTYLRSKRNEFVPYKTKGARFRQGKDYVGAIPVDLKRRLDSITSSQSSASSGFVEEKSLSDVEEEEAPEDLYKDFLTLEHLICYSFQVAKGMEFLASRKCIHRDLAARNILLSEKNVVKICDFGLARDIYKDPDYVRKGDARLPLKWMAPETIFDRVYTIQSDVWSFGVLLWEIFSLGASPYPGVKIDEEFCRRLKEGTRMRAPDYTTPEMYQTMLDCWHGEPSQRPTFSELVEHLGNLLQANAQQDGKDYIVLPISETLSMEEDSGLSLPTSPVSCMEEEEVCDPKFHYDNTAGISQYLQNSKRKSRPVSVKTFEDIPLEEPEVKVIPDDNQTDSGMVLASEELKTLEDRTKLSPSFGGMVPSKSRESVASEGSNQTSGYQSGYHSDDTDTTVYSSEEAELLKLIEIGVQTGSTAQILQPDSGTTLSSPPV", "experiment": "Inhibition of human KDR"}, "[25]": {"experiment": "Plasma concentration in Sprague-Dawley rat hyperinsulinemic-euglycemic glucose clamp model at […], iv for 2 mins followed by 300 ug/kg/min, iv for 28 mins", "assay_type": "ADME, organism-based", "conditions": "time 30 min", "outline": "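Plasma drug levels were sampled during the drug-infusion clamp period (Clamp2) in anesthetized rats under a human-insulin hyperinsulinemic–euglycemic clamp. I.v. regimens were 1000 μg kg−1 + 50 μg kg min−1 or 6000 μg kg−1 + 300 μg kg min−1; mean ± SEM, n = 4–5/group.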"}, "[26]": {"molecular_target": "Homeodomain-interacting protein kinase 2 (Homo sapiens) (UniProt Q9H2X6)", "sequence (Q9H2X6 whole entry, looked up)": "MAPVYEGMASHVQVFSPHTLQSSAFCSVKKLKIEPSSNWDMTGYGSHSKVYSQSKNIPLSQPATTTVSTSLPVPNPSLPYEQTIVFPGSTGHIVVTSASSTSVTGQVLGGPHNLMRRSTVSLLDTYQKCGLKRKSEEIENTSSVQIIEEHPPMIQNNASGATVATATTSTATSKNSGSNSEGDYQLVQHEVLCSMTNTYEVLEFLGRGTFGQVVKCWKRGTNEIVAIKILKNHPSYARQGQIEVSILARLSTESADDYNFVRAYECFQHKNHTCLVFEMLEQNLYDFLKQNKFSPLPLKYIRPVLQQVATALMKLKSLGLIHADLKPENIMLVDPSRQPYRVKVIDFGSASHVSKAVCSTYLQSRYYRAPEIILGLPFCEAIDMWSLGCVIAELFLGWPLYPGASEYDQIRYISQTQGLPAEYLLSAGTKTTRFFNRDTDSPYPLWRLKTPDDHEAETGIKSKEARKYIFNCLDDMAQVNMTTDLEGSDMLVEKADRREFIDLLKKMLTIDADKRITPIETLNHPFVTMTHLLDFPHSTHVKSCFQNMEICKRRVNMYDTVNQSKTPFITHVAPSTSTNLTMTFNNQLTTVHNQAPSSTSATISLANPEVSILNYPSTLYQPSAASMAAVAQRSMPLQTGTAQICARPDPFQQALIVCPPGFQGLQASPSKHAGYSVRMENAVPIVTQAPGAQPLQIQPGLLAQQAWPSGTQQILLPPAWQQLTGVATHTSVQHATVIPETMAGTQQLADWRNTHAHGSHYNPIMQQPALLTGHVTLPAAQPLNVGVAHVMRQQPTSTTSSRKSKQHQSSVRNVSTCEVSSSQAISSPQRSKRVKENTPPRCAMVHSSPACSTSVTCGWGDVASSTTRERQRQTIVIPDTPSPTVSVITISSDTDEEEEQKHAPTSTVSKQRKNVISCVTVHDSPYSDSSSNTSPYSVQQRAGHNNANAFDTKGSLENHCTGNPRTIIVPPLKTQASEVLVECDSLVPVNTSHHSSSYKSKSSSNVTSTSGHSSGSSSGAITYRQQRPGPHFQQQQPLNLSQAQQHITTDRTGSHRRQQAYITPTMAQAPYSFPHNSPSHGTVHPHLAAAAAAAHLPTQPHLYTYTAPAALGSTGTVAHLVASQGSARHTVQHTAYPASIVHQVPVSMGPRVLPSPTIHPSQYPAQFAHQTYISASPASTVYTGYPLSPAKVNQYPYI", "experiment": "Inhibition of human HIPK2 at 10 uM relative to control"}, "[27]": {"molecular_target": "Serine/threonine-protein kinase Nek2 (Homo sapiens) (UniProt P51955)", "sequence (P51955 whole entry)": "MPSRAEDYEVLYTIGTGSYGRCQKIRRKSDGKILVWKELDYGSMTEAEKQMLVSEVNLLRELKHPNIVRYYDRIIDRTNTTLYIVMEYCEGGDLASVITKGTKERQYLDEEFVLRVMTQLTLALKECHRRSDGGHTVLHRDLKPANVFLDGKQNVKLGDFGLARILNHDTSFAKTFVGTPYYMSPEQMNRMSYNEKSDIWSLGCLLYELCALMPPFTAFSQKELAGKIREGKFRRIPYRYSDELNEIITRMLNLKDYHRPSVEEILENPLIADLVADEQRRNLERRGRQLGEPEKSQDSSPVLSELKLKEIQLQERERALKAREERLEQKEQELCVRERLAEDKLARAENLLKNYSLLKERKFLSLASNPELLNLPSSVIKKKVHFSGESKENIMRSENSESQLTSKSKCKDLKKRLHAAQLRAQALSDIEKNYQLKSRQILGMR", "experiment": "Inhibition of human NEK2a at 10 uM relative to control"}, "Canis familiaris": {"tested_on": "Canis familiaris", "experiment": "Antithrombotic activity in Beagle dog model of arterial thrombosis and bleeding assessed as blood loss at 0.005 to 0.24 ug/kg/min, iv via bolus for 29 mins and measured for 15 mins", "assay_type": "functional, organism-based", "conditions": "Canis lupus familiaris", "outline": "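Modified Folts' model of thrombosis in a damaged, stenosed femoral artery of anesthetized dogs. Animals first received saline vehicle. Consecutive i.v. doses then followed, each given over a 30-min period as a bolus (0.03–1.3 μg kg−1) plus an infusion (0.005–0.24 μg kg min−1). Read-outs were cyclic flow reductions, expressed as % restoration of blood flow, plus bleeding time, blood loss and plasma drug exposure. Mean ± SEM, n = 6.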"}}, "note": "Activity calls are given as the source filed them. No cut-off for these calls is given here."}
{"compound": "Cc1cc([C@@H](C)Nc2ccccc2C(=O)O)c2nc(N3CCOCC3)cc(=O)n2c1", "note": "[AZD-6482]", "values": [{"measurement": "IC50", "setting": "Focal adhesion kinase 1", "value": "> 1000", "unit": "µM"}, {"measurement": "inhibition", "setting": "[1]", "value": 0.2, "unit": "%"}, {"measurement": "IC50", "setting": "[2]", "value": 84, "unit": "µM"}, {"measurement": "inhibition", "setting": "[3]", "value": 9.7, "unit": "%"}, {"measurement": "inhibition", "setting": "[4]", "value": -4.2, "unit": "%"}, {"measurement": "IC50", "setting": "[5]", "value": "> 1000", "unit": "µM"}, {"measurement": "EC50", "setting": "[6]", "value": 0.13, "unit": "µM"}, {"measurement": "inhibition", "setting": "[7]", "value": 4.4, "unit": "%"}, {"measurement": "inhibition at 10 µM", "setting": "[8]", "value": 2.1, "unit": "%"}, {"measurement": "Activity", "setting": "Rattus norvegicus [9]", "value": 1.8, "unit": "nM"}, {"measurement": "inhibition", "setting": "[10]", "value": -5.8, "unit": "%"}, {"measurement": "IC50", "setting": "[11]", "value": "> 336", "unit": "µM"}, {"measurement": "Activity", "setting": "Rattus norvegicus [12]", "value": 2.2, "unit": "nM"}, {"measurement": "IC50", "setting": "[13]", "value": "> 699", "unit": "µM"}, {"measurement": "inhibition", "setting": "[14]", "value": 8.3, "unit": "%"}, {"measurement": "Activity", "setting": "[15]", "value": 15, "unit": "mmHg"}, {"measurement": "inhibition", "setting": "[16]", "value": 13, "unit": "%"}, {"measurement": "inhibition at 1 µM", "setting": "[17]", "value": "> 80", "unit": "%"}, {"measurement": "IC50", "setting": "[18]", "value": "> 201", "unit": "µM"}, {"measurement": "Activity", "setting": "[19]", "value": "Non-Toxic"}, {"measurement": "inhibition", "setting": "[20]", "value": -9.4, "unit": "%"}, {"measurement": "inhibition", "setting": "[21]", "value": 6.2, "unit": "%"}, {"measurement": "Activity", "setting": "Rattus norvegicus [22]", "value": 2.3, "unit": "nM"}, {"measurement": "Activity", "setting": "Rattus norvegicus [23]", "value": 7.3, "unit": "mM"}, {"measurement": "IC50", "setting": "[24]", "value": "> 117", "unit": "µM"}, {"measurement": "concentration at 0.5 h", "setting": "[25]", "value": 26.8, "unit": "µM"}, {"measurement": "inhibition", "setting": "[26]", "value": 1, "unit": "%"}, {"measurement": "inhibition", "setting": "[27]", "value": 1.3, "unit": "%"}, {"measurement": "Activity", "setting": "Canis familiaris", "value": "inactive"}]}
